Common to all, as to assay type: functional, organism-based
Assay [1] relates to Phaedon cochleariae. As to the kind of experiment: Insecticidal activity against Phaedon cochleariae larvae in disk of Chinese cabbage leaf at 500 g/ha treated as spray. The essentials:
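This was sprayed on Chinese cabbage leaf disks. Once dry, disks were infested with mustard beetle larvae and mortality was scored after a set time. "+" denotes ≥80% larvae killed; n.a. denotes none killed.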

Assay [2] relates to Spodoptera frugiperda. Put plainly: Insecticidal activity against Spodoptera frugiperda larvae in disk of maize leaf treated as spray.
Assay [3] concerns Spodoptera frugiperda. As to the kind of experiment: Insecticidal activity against Spodoptera frugiperda larvae in disk of maize leaf at 100 g/ha treated as spray. An outline of the steps:
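The same acetone/DMF/emulsifier formulation, diluted in emulsifier-containing water, was sprayed onto maize leaf disks. Dried disks were infested with fall armyworm larvae and mortality was assessed after a set time. "+" denotes ≥80% larvae killed; n.a. denotes no larvae killed.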

The subject of assay [4] is Phaedon cochleariae. As to the kind of experiment: Insecticidal activity against Phaedon cochleariae larvae in disk of Chinese cabbage leaf treated as spray.

Active and inactive are the calls of the source. Unless noted, no cut-off for these calls is given here.

Turning to `COc1cc(C2C3=C(COC3=O)Oc3cc4c(cc32)OCO4)cc(Br)c1OC` (stereo not given), the outcome with Phaedon cochleariae [1] was Active. In addition, the result with Spodoptera frugiperda [2] was inactive.
For `COc1cc(C2C3=C(CNC3=O)Nc3cc4c(cc32)OCO4)cc(OC)c1OC` (stereo not given), the result in the assay on Phaedon cochleariae [1] was Active. The result with Spodoptera frugiperda [2] was inactive.
Turning to `O=C1OCC2=C1C(c1ccc(F)c(Br)c1)c1cc3c(cc1N2)OCO3` (stereo not given), the outcome in the assay on Phaedon cochleariae [1] was Active.
As to `CC1(C)COS(=O)(=O)C2=C1Nc1cc3c(cc1C2c1cccc(Cl)c1)OCO3` (stereo not given), the outcome with Phaedon cochleariae [1] was Active. For the same compound, the result in the assay on Spodoptera frugiperda [2] was inactive.
On the same counts, the results for `CC1(C)OS(=O)(=O)C2=C1Nc1cc3c(cc1C2c1cccc(Cl)c1)OCO3` (stereo not given) are “Active” and “inactive”.
As to `COc1cc(OC)cc(C2C3=C(COC3=O)Nc3cc(SC)ccc32)c1` (stereo not given), the result in the assay on Spodoptera frugiperda [3] and with Phaedon cochleariae [1] was Active.
Turning to `O=C1NCC2=C1C(c1cccc(Cl)c1)c1cc3c(cc1N2)OCO3` (stereo not given), the outcome in the assay with Spodoptera frugiperda [3] and in the assay with Phaedon cochleariae [1] was Active.
With `COc1cc(OC)cc(C2C3=C(COC3=O)Nc3cc(OC4CC4)ccc32)c1` (stereo not given), the result with Spodoptera frugiperda [3] and in the assay on Phaedon cochleariae [1] was Active.
As for `CC1(C)OC(=O)C2=C1Nc1cc3c(cc1C2c1cccc(Cl)c1)OCO3` (stereo not given), in the assay with Phaedon cochleariae [1], the outcome was Active. Moreover, the result in the assay on Spodoptera frugiperda [2] was inactive.
Turning to `N#CCOc1cccc(C2C3=C(COC3=O)Nc3cc4c(cc32)OCO4)c1` (stereo not given), the outcome with Spodoptera frugiperda [3] and in the assay with Phaedon cochleariae [1] was Active.
In the case of `COc1cc(OC)cc(C2C3=C(COC3=O)Nc3cc4c(cc32)OCCO4)c1` (stereo not given), the result in the assay with Spodoptera frugiperda [3] and in the assay on Phaedon cochleariae [1] was Active.
With `COc1cc(OC)cc(C2C3=C(COC3=O)Nc3cc4c(cc32)OC(F)(F)O4)c1` (stereo not given), the outcome with Phaedon cochleariae [1] was Active. In the assay with Spodoptera frugiperda [2], the result was inactive.
In the same order, the values of `CC1(C)NC(=O)C2=C1Nc1cc3c(cc1C2c1cccc(Cl)c1)OCO3` (stereo not given) are “Active” and “inactive”.
On to `O=C1OCC2=C1C(c1cncc(Br)c1)c1cc3c(cc1N2)OCO3` (stereo not given), for which, in the assay with Phaedon cochleariae [4], the result was inactive. In the assay on Spodoptera frugiperda [3], the result was Active.
`COc1cc(OC)cc(C2C3=C(COC3=O)Nc3cc4c(cc32)OCCCO4)c1` (stereo not given): the outcome in the assay with Spodoptera frugiperda [3] and in the assay on Phaedon cochleariae [1] was Active.
On to `COc1cc(OC)cc(C2C3=C(COC3=O)Nc3cc(C)ccc32)c1` (stereo not given), for which, in the assay on Phaedon cochleariae [1], the outcome was Active.
For `COc1cc(C2C3=C(COC3=O)Nc3cc4c(cc32)OCO4)ccc1F` (stereo not given), the result with Spodoptera frugiperda [3] and in the assay on Phaedon cochleariae [1] was Active.
As to `COc1cc(OC)cc(C2C3=C(COC3=O)N(C)c3cc(OC)ccc32)c1` (stereo not given), in the assay on Phaedon cochleariae [4], the result was inactive. The result in the assay with Spodoptera frugiperda [3] was Active.
In the case of `COc1cc(OC)cc(C2C3=C(CCC3=O)Nc3cc4c(cc32)OCO4)c1` (stereo not given), the result in the assay on Spodoptera frugiperda [3] and with Phaedon cochleariae [1] was Active.
As for `COc1cc(OC)cc(C2C3=C(CNC3=O)Nc3cc4c(cc32)OCO4)c1` (stereo not given), in the assay with Phaedon cochleariae [1], the result was Active. The outcome with Spodoptera frugiperda [2] was inactive.
Take `O=C1OCC2=C1C(c1cccc(Cl)c1)c1cc3c(cc1N2)OCO3` (stereo not given): the outcome with Spodoptera frugiperda [3] and in the assay with Phaedon cochleariae [1] was Active.
`O=C1OCC2=C1C(c1cc(Br)cc(Br)c1)c1cc3c(cc1N2)OCO3` (stereo not given): the result with Phaedon cochleariae [4] was inactive. In the assay on Spodoptera frugiperda [3], the outcome was Active.
As to `O=C1OC2(CCCC2)C2=C1C(c1cccc(Cl)c1)c1cc3c(cc1N2)OCO3` (stereo not given), the outcome with Phaedon cochleariae [1] was Active. Further, the outcome with Spodoptera frugiperda [2] was inactive.
Regarding `COc1cccc(C2C3=C(O)OCC3=Nc3cc4c(cc32)OCO4)c1` (stereo not given), the result in the assay on Phaedon cochleariae [4] was inactive. The result in the assay with Spodoptera frugiperda [3] was Active.
On the same counts, the results for `Cc1cccc(C2C3=C(COC3=O)Nc3cc4c(cc32)OCO4)c1` (stereo not given) are “inactive” and “Active”.
On to `O=C1OCC2=C1C(c1ccc(F)c(Cl)c1)c1cc3c(cc1N2)OCO3` (stereo not given), for which the outcome in the assay with Phaedon cochleariae [4] was inactive. Besides, the outcome with Spodoptera frugiperda [3] was Active.

The record behind these values is ChEMBL document CHEMBL1137753, “Insecticidal heterolignans--tubuline polymerization inhibitors with activity against chewing pests” (Bioorg Med Chem, 2009).
